Measurements: ChEMBL document CHEMBL4190374, “Structure-Function Evaluation of Imidazopyridine Derivatives Selective for δ-Subunit-Containing γ-Aminobutyric Acid Type A (GABAA) Receptors” (J Med Chem, 2018)

Assays:
[1] = biological target: Gamma-aminobutyric acid receptor subunit alpha-6/beta-3 (Rattus norvegicus, UniProt P30191+P63079); assay: Displacement of [3H]EBOB from rat GABA-A receptor alpha6beta3 expressed in HEK293 cell membranes after 90 mins by liquid scintillation counting analysis
Sequence of Gamma-aminobutyric acid receptor subunit alpha-6/beta-3 (P30191 whole entry): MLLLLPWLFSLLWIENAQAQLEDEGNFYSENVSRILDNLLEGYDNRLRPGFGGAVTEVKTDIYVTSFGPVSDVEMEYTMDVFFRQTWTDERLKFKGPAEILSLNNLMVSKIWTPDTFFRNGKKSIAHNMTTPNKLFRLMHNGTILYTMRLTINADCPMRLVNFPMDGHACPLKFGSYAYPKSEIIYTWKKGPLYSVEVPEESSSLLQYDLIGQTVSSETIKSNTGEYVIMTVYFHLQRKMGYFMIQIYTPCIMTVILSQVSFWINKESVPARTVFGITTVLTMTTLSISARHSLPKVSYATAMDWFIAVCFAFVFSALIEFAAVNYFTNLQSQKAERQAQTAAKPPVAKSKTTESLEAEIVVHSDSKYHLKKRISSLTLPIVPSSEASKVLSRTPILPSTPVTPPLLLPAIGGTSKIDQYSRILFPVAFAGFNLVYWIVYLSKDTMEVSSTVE
Sequence of Gamma-aminobutyric acid receptor subunit alpha-6/beta-3 (P63079 whole entry): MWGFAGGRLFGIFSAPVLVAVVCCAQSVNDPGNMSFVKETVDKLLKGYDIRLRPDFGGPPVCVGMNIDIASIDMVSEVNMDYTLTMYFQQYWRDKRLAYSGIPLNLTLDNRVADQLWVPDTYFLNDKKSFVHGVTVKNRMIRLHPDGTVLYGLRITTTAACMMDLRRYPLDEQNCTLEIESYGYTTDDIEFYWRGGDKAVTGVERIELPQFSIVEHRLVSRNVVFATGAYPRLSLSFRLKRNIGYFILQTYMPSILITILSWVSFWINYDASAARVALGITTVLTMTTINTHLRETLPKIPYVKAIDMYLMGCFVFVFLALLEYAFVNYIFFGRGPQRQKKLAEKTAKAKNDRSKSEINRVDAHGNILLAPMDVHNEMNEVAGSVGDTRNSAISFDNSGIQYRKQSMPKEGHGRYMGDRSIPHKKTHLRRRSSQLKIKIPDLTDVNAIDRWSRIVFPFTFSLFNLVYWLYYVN
In short: (§1)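 Crude membranes from HEK 293 cells transiently Ca-phosphate-transfected with rat subunit cDNAs, harvested at 48 h. Membranes (150-200 µg protein) incubated with 3 nM [3H]EBOB in 50 mM Tris/citrate pH 7.3 plus 0.2 M NaCl. Compound up to 10 µM, final DMSO 0.1%, no GABA, 90 min at 21 °C. Bound radioligand collected by GF/C filtration and counted by scintillation.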

[2] = biological target: Gamma-aminobutyric acid receptor subunit alpha-6/beta-3/gamma-2 (Rattus norvegicus, UniProt P18508+P30191+P63079); assay: Displacement of [3H]EBOB from rat GABA-A receptor alpha6beta3gamma2 expressed in HEK293 cell membranes after 90 mins by liquid scintillation counting analysis; in short: as §1
Sequence of Gamma-aminobutyric acid receptor subunit alpha-6/beta-3/gamma-2 (P18508 whole entry): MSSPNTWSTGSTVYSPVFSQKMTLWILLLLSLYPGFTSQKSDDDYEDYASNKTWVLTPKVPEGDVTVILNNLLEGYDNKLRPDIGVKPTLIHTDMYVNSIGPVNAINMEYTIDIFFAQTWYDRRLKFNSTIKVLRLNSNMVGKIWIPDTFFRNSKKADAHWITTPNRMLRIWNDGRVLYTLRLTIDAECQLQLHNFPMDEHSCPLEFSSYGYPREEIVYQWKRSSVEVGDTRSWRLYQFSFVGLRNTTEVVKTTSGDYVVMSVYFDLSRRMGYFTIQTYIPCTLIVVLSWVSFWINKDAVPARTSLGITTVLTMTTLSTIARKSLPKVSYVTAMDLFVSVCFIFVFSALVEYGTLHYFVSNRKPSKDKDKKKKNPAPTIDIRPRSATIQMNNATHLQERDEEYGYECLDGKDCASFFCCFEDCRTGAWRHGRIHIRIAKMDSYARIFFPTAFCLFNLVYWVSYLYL
Sequence of Gamma-aminobutyric acid receptor subunit alpha-6/beta-3/gamma-2 (P30191 whole entry): as the sequence (P30191 whole entry) above
Sequence of Gamma-aminobutyric acid receptor subunit alpha-6/beta-3/gamma-2 (P63079 whole entry): as the sequence (P63079 whole entry) above

[3] = biological target: Gamma-aminobutyric acid receptor subunit alpha-6/beta-3/delta (Rattus norvegicus, UniProt P18506+P30191+P63079); assay: Displacement of [3H]EBOB from rat GABA-A receptor alpha6beta3delta expressed in HEK293 cell membranes after 90 mins by liquid scintillation counting analysis; in short: as §1
Sequence of Gamma-aminobutyric acid receptor subunit alpha-6/beta-3/delta (P18506 whole entry): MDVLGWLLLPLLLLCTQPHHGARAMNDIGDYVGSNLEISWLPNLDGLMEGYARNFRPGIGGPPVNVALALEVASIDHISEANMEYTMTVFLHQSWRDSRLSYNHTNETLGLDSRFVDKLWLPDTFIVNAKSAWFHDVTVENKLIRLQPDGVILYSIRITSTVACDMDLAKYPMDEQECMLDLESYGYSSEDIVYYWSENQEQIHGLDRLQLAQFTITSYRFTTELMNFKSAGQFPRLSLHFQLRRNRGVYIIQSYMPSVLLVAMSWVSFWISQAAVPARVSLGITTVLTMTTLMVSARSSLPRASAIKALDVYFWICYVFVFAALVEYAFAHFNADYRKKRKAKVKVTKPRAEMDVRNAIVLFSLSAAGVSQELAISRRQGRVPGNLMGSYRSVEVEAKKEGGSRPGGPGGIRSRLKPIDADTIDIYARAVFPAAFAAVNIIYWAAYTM
Sequence of Gamma-aminobutyric acid receptor subunit alpha-6/beta-3/delta (P30191 whole entry): as the sequence (P30191 whole entry) above
Sequence of Gamma-aminobutyric acid receptor subunit alpha-6/beta-3/delta (P63079 whole entry): as the sequence (P63079 whole entry) above

[4] = biological target: Gamma-aminobutyric acid receptor subunit alpha-6/beta-3 (Rattus norvegicus) (UniProt P30191+P63079); assay: Displacement of [3H]EBOB from rat GABA-A receptor alpha6beta3 expressed in HEK293 cell membranes up to 20 uM after 90 mins by liquid scintillation counting analysis relative to control
[5] = biological target: Gamma-aminobutyric acid receptor subunit alpha-6/beta-3/gamma-2 (Rattus norvegicus) (UniProt P18508+P30191+P63079); assay: Displacement of [3H]EBOB from rat GABA-A receptor alpha6beta3gamma2 expressed in HEK293 cell membranes up to 20 uM after 90 mins by liquid scintillation counting analysis relative to control
[6] = biological target: Gamma-aminobutyric acid receptor subunit alpha-6/beta-3/delta (Rattus norvegicus) (UniProt P18506+P30191+P63079); assay: Displacement of [3H]EBOB from rat GABA-A receptor alpha6beta3delta expressed in HEK293 cell membranes up to 20 uM after 90 mins by liquid scintillation counting analysis relative to control

O=C(Nc1c(-c2cccs2)nc2ccc(Br)cn12)C1CCCCC1
IC50 [1]: 16 µM
IC50 [2]: 25 µM
IC50 [3]: 10.1 µM
Imax [4]: 21%
Imax [5]: > 89%
Imax [6]: 85%
